Reference: ChEMBL document CHEMBL1131628 (J Med Chem, 1998)
“And” between values parts separate entries of the source, which are not always exact repeats. Equal values may be shown once.

What was measured:
[1] = Pharmacokinetic profile AUC was evaluated in rats; format: ADME, organism-based; parameters: concentration or dose not given beside the values; details: rat, in vivo
How it was run: (§1)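 Male Sprague-Dawley rats, n = 4 per group, 10 mg/kg iv (jugular slow bolus) or oral gavage, 10 mg/mL in ethanol–propylene glycol–D5W (20:30:50) with 1 equiv NaOH. Tail-vein plasma taken 0.1 (iv only) to 12 h, assayed by HPLC after extraction. AUC by trapezoidal rule extrapolated to infinity; T1/2 from terminal rate constant; F as oral/iv AUC.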

[2] = Bioavailability in rat; format: ADME, organism-based; details: in vivo; how it was run: as §1
[3] = Pharmacokinetic profile Cmax was evaluated in rats; format: ADME, organism-based; details: rat, in vivo; how it was run: as §1
[4] = Pharmacokinetic profile-half life was evaluated in rats upon intravenous administration; format: ADME, organism-based; details: rat, in vivo; how it was run: as §1
[5] = Pharmacokinetic profile-half life was evaluated in rats upon oral administration; format: ADME, organism-based; details: rat, in vivo; how it was run: as §1
[6] = biological target: T1, Endothelin receptor type B (Homo sapiens, UniProt P24530); experiment: Tested for binding affinity for human Endothelin B receptor by measuring its ability to displace [125I]ET-3 from chinese hamster ovary cells(CHO); format: cell-based
T1 sequence (P24530 whole entry): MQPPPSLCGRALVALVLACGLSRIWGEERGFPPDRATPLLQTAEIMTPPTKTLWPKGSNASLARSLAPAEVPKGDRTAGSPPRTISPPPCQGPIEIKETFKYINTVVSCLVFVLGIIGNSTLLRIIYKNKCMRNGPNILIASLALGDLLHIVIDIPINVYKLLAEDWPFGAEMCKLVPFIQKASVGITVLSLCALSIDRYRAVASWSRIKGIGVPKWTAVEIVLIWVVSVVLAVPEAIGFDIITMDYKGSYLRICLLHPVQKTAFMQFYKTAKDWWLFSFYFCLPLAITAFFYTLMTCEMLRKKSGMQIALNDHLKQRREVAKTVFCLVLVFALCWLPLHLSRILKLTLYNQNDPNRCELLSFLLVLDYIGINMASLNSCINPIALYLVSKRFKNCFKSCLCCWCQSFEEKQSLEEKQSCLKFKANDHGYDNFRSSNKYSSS

[7] = biological target: T2, Endothelin-1 receptor (Rattus norvegicus, UniProt P26684); experiment: Binding affinity for endothelin A receptor by measuring its ability to displace [125I]ET1 from prolactin secreting rat pituitary cells(MMQ); format: cell-based, Pituitary gland cell
T2 sequence (P26684 whole entry): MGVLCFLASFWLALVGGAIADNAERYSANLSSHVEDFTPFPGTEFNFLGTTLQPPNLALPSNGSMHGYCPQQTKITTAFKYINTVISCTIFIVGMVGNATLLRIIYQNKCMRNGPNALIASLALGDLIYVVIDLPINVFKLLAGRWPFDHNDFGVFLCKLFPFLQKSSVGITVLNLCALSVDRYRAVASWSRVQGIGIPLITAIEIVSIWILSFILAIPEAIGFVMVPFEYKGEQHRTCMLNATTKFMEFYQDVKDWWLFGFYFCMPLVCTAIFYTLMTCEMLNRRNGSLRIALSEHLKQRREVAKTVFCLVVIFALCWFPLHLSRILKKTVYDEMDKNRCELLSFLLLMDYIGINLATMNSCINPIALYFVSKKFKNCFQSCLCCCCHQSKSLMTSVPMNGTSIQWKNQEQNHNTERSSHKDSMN

[8] = biological target: T3, Endothelin-1 receptor (Homo sapiens, UniProt P25101); experiment: Tested for binding affinity for human Endothelin A receptor by measuring its ability to displace [125I]ET1 from chinese hamster ovary cells(CHO); format: cell-based
T3 sequence (P25101 whole entry): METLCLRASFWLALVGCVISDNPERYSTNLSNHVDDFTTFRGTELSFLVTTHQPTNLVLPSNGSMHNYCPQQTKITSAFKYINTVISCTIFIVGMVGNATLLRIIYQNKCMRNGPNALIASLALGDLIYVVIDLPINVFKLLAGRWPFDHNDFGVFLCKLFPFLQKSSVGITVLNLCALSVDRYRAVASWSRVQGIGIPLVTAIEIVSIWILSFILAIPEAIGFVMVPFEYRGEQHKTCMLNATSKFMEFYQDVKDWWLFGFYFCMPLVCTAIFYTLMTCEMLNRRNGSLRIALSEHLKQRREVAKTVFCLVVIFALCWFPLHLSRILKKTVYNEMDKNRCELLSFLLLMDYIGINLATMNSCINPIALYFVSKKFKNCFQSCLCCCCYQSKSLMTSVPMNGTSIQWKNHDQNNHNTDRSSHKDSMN

Row | Structure (SMILES) | IC50 [7] | other results
1 | C/C=C\C(C)(C)C[C@H]1[C@H](C(=O)O)[C@@H](c2cc(OC)c3c(c2)OCO3)CN1CC(=O)N(CCCC)CCCC | 0.41 nM | AUC [1]: 2090 ng·h/mL; bioavailability [2]: 27.8%; Cmax [3]: 660 ng/mL; half-life [4]: 1.5 h; half-life [5]: 3.94 h; IC50 [6]: 39700 nM; IC50 [8]: 0.29 nM
2 | CCCCN(CCCC)C(=O)CN1C[C@H](c2ccc3c(c2)OCO3)[C@@H](C(=O)O)[C@@H]1CCN1C(=O)CCC1=O | 5 nM | –
3 | CCCCN(CCCC)C(=O)CN1C[C@H](c2ccc3c(c2)OCO3)[C@@H](C(=O)O)[C@@H]1CCC(CC)CC | 22 nM | –
4 | CCCCC[C@H]1[C@H](C(=O)O)[C@@H](c2ccc3c(c2)OCO3)CN1CC(=O)N(CCCC)CCCC | 2.5 nM | –
5 | CCCCN(CCCC)C(=O)CN1C[C@H](c2ccc3c(c2)OCO3)[C@@H](C(=O)O)[C@@H]1CCC1SCCS1 | 4.5 nM | –
6 | C/C=C/CC[C@H]1[C@H](C(=O)O)[C@@H](c2ccc3c(c2)OCO3)CN1CC(=O)N(CCCC)CCCC | 4.8 nM | –
7 | CCCCN(CCCC)C(=O)CN1C[C@H](c2ccc3c(c2)OCO3)[C@@H](C(=O)O)[C@@H]1CC(C)CCC (some centres undefined) | 3 nM | –
8 | C/C=C\C(C)(C)C[C@H]1[C@H](C(=O)O)[C@@H](c2ccc3c(c2)OCO3)CN1CC(=O)N(CCCC)CCCC | – | AUC [1]: 2620 ng·h/mL; bioavailability [2]: 32.2%; Cmax [3]: 1490 ng/mL; half-life [4]: 1.6 h; half-life [5]: 3.58 h; IC50 [6]: 92700 nM; IC50 [8]: 1 nM
9 | CCCCN(CCCC)C(=O)CN1C[C@H](c2ccc3c(c2)OCO3)[C@@H](C(=O)O)[C@@H]1CCC1OCCCO1 | 3.3 nM | –
10 | CCCCN(CCCC)C(=O)CN1C[C@H](c2ccc3c(c2)OCO3)[C@@H](C(=O)O)[C@@H]1CCc1ccco1 | 2.7 nM | –
11 | CCCCN(CCCC)C(=O)CN1C[C@H](c2ccc3c(c2)OCO3)[C@@H](C(=O)O)[C@@H]1CCN1CCCCC1=O | 2 nM | –
12 | CCCCN(CCCC)C(=O)CN1C[C@H](c2ccc3c(c2)OCO3)[C@@H](C(=O)O)[C@@H]1CCC1CCOCC1 | 10 nM | –
13 | CCCCN(CCCC)C(=O)CN1C[C@H](c2ccc3c(c2)OCO3)[C@@H](C(=O)O)[C@@H]1CCC1CCCO1 (some centres undefined) | 12 nM | –
14 | CCCCN(CCCC)C(=O)CN1C[C@H](c2ccc3c(c2)OCO3)[C@@H](C(=O)O)[C@@H]1CCc1nc(C)c(C)o1 | 1.05 nM | –
15 | C/C=C\CC[C@H]1[C@H](C(=O)O)[C@@H](c2ccc3c(c2)OCO3)CN1CC(=O)N(CCCC)CCCC | 0.78 nM | –
16 | CCCCN(CCCC)C(=O)CN1C[C@H](c2ccc3c(c2)OCO3)[C@@H](C(=O)O)[C@@H]1CCC=C(C)C | 1.3 nM | –
17 | CCCCN(CCCC)C(=O)CN1C[C@H](c2ccc3c(c2)OCO3)[C@@H](C(=O)O)[C@@H]1CCn1ccccc1=O | 2.2 nM | –
18 | CCCCN(CCCC)C(=O)CN1C[C@H](c2ccc3c(c2)OCO3)[C@@H](C(=O)O)[C@@H]1CCCCC(F)(F)F | 4 nM | –
19 | CCCCN(CCCC)C(=O)CN1C[C@H](c2ccc3c(c2)OCO3)[C@@H](C(=O)O)[C@@H]1CCn1cccn1 | 0.51 nM | IC50 [6]: 42000 nM; IC50 [8]: 1.06 nM
20 | CCCCN(CCCC)C(=O)CN1C[C@H](c2ccc3c(c2)OCO3)[C@@H](C(=O)O)[C@@H]1CCC=C1CC1 | 0.64 nM | –

Row | Structure (SMILES) | IC50 [7] | other results
21 | CCCCN(CCCC)C(=O)CN1C[C@H](c2ccc3c(c2)OCO3)[C@@H](C(=O)O)[C@@H]1CCc1cccn1C | 2.5 nM | –
22 | CCCCN(CCCC)C(=O)CN1C[C@H](c2ccc3c(c2)OCO3)[C@@H](C(=O)O)[C@@H]1CCc1ccccn1 | 0.38 nM and 0.72 nM | AUC [1]: 780 ng·h/mL; bioavailability [2]: 21.1%; Cmax [3]: 580 ng/mL; half-life [4]: 2.8 h; half-life [5]: 8.8 h; IC50 [6]: 32000 nM; IC50 [8]: 0.29 nM
23 | CCCCN(CCCC)C(=O)CN1C[C@H](c2ccc3c(c2)OCO3)[C@@H](C(=O)O)[C@@H]1CC(C)(C)C=C(C)C | 2.7 nM | –
24 | CCCCN(CCCC)C(=O)CN1C[C@H](c2ccc3c(c2)OCO3)[C@@H](C(=O)O)[C@@H]1CC(C)(C)C1OCCO1 | 1.4 nM | –
25 | CCCCN(CCCC)C(=O)CN1C[C@H](c2ccc3c(c2)OCO3)[C@@H](C(=O)O)[C@@H]1CCc1ncco1 | 2.4 nM | –
26 | CCCCN(CCCC)C(=O)CN1C[C@H](c2ccc3c(c2)OCO3)[C@@H](C(=O)O)[C@@H]1CCC(C)CC (some centres undefined) | 16 nM | –
27 | CCCCN(CCCC)C(=O)CN1C[C@H](c2ccc3c(c2)OCO3)[C@@H](C(=O)O)[C@@H]1CC/C=C(/C)CC | 0.86 nM | –
28 | CCCCN(CCCC)C(=O)CN1C[C@H](c2ccc3c(c2)OCO3)[C@@H](C(=O)O)[C@@H]1CCCC(C)C | 2.5 nM | –
29 | CCCCN(CCCC)C(=O)CN1C[C@H](c2ccc3c(c2)OCO3)[C@@H](C(=O)O)[C@@H]1CCC1OCCO1 | 2.3 nM | –
30 | CCCCN(CCCC)C(=O)CN1C[C@H](c2ccc3c(c2)OCO3)[C@@H](C(=O)O)[C@@H]1CCc1ccoc1 | 2.2 nM | –
31 | CCCCN(CCCC)C(=O)CN1C[C@H](c2cc(OC)c3c(c2)OCO3)[C@@H](C(=O)O)[C@@H]1CC(C)(C)CCC [ABT-546] | 0.56 nM | AUC [1]: 3270 ng·h/mL; bioavailability [2]: 47.7%; Cmax [3]: 1690 ng/mL; half-life [4]: 1.6 h; half-life [5]: 2.5 h
32 | C/C=C(\C)CC[C@H]1[C@H](C(=O)O)[C@@H](c2ccc3c(c2)OCO3)CN1CC(=O)N(CCCC)CCCC | 3.3 nM | –
33 | CCCOc1ccc2c(c1)[C@@H](c1ccc(OC)cc1OCCO)[C@H](C(=O)O)[C@H]2c1ccc2c(c1)OCO2 | – | bioavailability [2]: 66%; half-life [4]: 3.3 h
34 | CCCCN(CCCC)C(=O)CN1C[C@H](c2ccc3c(c2)OCO3)[C@@H](C(=O)O)[C@@H]1CC(CCC)CCC | 6 nM | –
35 | C=C(C)CCC[C@H]1[C@H](C(=O)O)[C@@H](c2ccc3c(c2)OCO3)CN1CC(=O)N(CCCC)CCCC | 5.2 nM | –
36 | C=CCCC[C@H]1[C@H](C(=O)O)[C@@H](c2ccc3c(c2)OCO3)CN1CC(=O)N(CCCC)CCCC | 9.9 nM | –
37 | CCCCN(CCCC)C(=O)CN1C[C@H](c2ccc3c(c2)OCO3)[C@@H](C(=O)O)[C@@H]1CCC1OC(C)C(C)O1 (some centres undefined) | 13 nM | –
38 | CCCCN(CCCC)C(=O)CN1C[C@H](c2ccc3c(c2)OCO3)[C@@H](C(=O)O)[C@@H]1CCC1CCCCO1 (some centres undefined) | 1.8 nM | –
39 | CCCCN(CCCC)C(=O)CN1C[C@H](c2ccc3c(c2)OCO3)[C@@H](C(=O)O)[C@@H]1CCN1CCCC1=O | 0.42 nM | AUC [1]: 9 ng·h/mL; bioavailability [2]: 0.3%; Cmax [3]: 16 ng/mL; half-life [4]: 1.4 h; IC50 [6]: 18000 nM; IC50 [8]: 0.17 nM
40 | CCCCN(CCCC)C(=O)CN1C[C@H](c2ccc3c(c2)OCO3)[C@@H](C(=O)O)[C@@H]1CCCC1OCCO1 | 7 nM | –
